# MC4R antagonist – MC4R antagonists of cAMP signaling, primary screen, cell-based, TR-FRET, antagonist arm of biased-ligand search. inhibition, % at 6.5 µM. MC4R-expressing cells, MTII-stimulated cAMP, LANCE TR-FRET. 360,000 compounds, 0.48% hits. AID 540295, 2011. Melanocortin receptor 4 (Homo sapiens), P32245;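 active = inhibition above its plate's cutoff, the mean of tested wells on that plate plus 3 SD, cut at about 29% in these data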
#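 Assay system: human MC4R-expressing U2OS cells; reagent: Melanotan II stimulation of cells; dosing: 6.5 µM single dose; timing: compound 30 min, challenge 1 h, detection 1 h; signal: TR-FRET cAMP assay; replicates: one well per compound, no replicates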
# Beta apoptosis – inhibitors of cytokine-induced beta cell apoptosis, primary screen, luminescence; INS-1E cytokine-induced death, ATP luminescence, 48 h; percent of positive-control rescue, neutral wells zero; protection from apoptosis, % (no concentration beside the values); 300,000 compounds, 0.8% hits; AID 435005, 2010;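 active = Every replicate reaches about 75%, or at least half do and their mean reaches it too, limit read from the data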;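 also: higher means more ATP so stronger rescue from cytokine killing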
# MC4R barr agon – MC4R agonists recruiting beta-arrestin, primary screen, cell-based, luminescence, agonist arm of biased-ligand search; Melanocortin receptor 4 (Homo sapiens), P32245; U2OS MC4R beta-arrestin complementation; percent of melanotan II response, DMSO zero; activation, % at 8.9 µM; 360,000 compounds, 0.98% hits; AID 540308, 2011;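 active = activation above a per-plate cutoff, the mean activation of sample wells on that plate plus 3 SD, cut at about 8% in these data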
# ANO1 block – TMEM16A chloride channel inhibitors, primary screen, cell-based, HTS | 310,000 compounds, 1.2% hits | HEK293 TMEM16A/YFP iodide influx fluorescence, ionomycin | AID 588511, 2011 | Anoctamin-1 (Mus musculus), Q8BHY3 | normalized B-score (activity score, 25-100; higher = stronger inhibition) at 10 µM;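 active = ratio plate-corrected score three or more library SD toward inhibition, starting fluorescence score within five deviations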;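 also: score derived from kinetic fluorescence span divided by baseline fluorescence per well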
# Target sequence (Q8BHY3 whole entry, looked up): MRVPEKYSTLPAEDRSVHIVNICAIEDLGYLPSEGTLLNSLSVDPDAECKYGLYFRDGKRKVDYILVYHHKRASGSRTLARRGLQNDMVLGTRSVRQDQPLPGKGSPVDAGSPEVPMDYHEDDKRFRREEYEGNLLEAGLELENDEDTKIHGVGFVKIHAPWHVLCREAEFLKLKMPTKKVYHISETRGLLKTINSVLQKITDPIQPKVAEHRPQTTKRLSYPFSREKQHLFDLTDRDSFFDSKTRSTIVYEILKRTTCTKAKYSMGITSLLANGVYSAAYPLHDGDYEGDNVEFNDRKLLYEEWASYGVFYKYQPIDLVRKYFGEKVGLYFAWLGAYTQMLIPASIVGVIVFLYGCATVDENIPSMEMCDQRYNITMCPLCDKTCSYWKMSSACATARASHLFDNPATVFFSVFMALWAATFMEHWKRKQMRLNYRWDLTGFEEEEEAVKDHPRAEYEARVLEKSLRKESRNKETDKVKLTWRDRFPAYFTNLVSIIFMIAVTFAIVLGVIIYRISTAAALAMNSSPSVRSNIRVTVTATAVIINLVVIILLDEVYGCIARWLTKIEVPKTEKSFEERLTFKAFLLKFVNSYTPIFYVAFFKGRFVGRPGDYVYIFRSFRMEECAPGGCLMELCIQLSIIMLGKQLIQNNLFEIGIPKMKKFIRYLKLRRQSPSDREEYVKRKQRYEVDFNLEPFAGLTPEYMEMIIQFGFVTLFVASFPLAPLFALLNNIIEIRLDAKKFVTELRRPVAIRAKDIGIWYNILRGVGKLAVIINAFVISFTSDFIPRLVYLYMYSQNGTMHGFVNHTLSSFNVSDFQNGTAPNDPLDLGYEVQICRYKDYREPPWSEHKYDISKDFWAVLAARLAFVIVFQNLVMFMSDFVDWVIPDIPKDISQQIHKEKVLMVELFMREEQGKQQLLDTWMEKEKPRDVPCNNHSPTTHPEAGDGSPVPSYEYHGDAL
# TMEM16A act – TMEM16A chloride channel activators or potentiators, primary screen, cell-based, HTS. Anoctamin-1 (Mus musculus), Q8BHY3. HEK293 TMEM16A/YFP-H148Q/I152L, iodide quench fluorescence; active compounds read low. B-score at 10 µM. 340,000 compounds, 0.3% hits;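 active = fluorescence-ratio B-score plate-corrected deviation score at least 3 library SD below zero, with starting fluorescence score within 5 deviations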;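 also: channel opened by trigger with iodide after compound preincubation; score built on the fluorescence ratio of max minus min over baseline; more negative score means more quench and so TMEM16A activation or potentiation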
# CSC inhib – cancer stem cell viability inhibitors, primary screen, luminescence; cancer stem cell-like cells viability; 300,000 compounds, 1.1% hits; inhibition, % at 7.5 µM; AID 2717, 2010; in the data active = inhibition above about 75%; tested in HMLE shEcad cells
# TMEM16A reconf – TMEM16A chloride channel inhibitors, confirmation, cell-based, re-confirmation; shares compounds with ANO1 block; HEK293 TMEM16A/YFP-H148Q, iodide quench fluorescence; ionomycin added to raise cell calcium; inhibition, % at 10 µM; 2,300 compounds, 39% hits;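 active = mean duplicate percent inhibition, scaled so buffer wells are 0 and the reference blocker 100, over three buffer SD above buffer mean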
# TMEM16A Ca cntr – calcium mobilization in TMEM16A/YFP HEK293 cells, confirmation, counter-screen for TMEM16A inhibitor project. shares compounds with ANO1 block. Fluo4 calcium mobilization. calcium response (% of ionomycin), % at 10 µM. 2,300 compounds, 2% hits;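 active = duplicate-averaged calcium signal over 20% of the ionomycin maximum, relative to buffer baseline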;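 also: each well's signal is peak minus trough fluorescence divided by its pre-addition baseline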
# YFP-HEK293 quench – iodide YFP quench changes in parental YFP-HEK293, counter-screen for TMEM16A inhibitor project, cell-based. shares compounds with ANO1 block. ionomycin. YFP ratio F(max-min)/F0 at 10 µM. 2,300 tested, under 10 active. AID 652233, 2013;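 active = yellow fluorescent protein signal ratio exceeding the buffer control mean by over 5 SD of those controls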;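 also: ratio is mean of duplicate wells from kinetic YFP trace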
# ClC-1 inh – ClC-1 chloride channel inhibition, selectivity assay for TMEM16A inhibitor project, cell-based, voltage-dependent ClC-1; 2,300 tested, under 10 active; AID 652236, 2013; shares compounds with ANO1 block; CHO ClC-1-YFP, iodide influx fluorescence quench; iodide control reads 0, buffer control 100; ratio percent, % at 10 µM;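 active = duplicate-mean ratio percent above the mean of iodide-only control wells, which defines zero, plus 5 of their SD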;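 also: higher percent means stronger block of ClC-1 iodide influx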
# Numbers stand for hits; i = inactive; nt = no result given. Sampled rows, rich in hits. Any-hit rate of the full collection: about 3.8%.
SMILES,MC4R antagonist,Beta apoptosis,MC4R barr agon,ANO1 block,TMEM16A act,CSC inhib,TMEM16A reconf,TMEM16A Ca cntr,YFP-HEK293 quench,ClC-1 inh
Cc1ccc(-n2c(C)cc(C(=O)COc3c(CO)cc(F)cc3CO)c2C)cc1C,i,i,i,25,i,i,32%,i,i,i
Cc1ccc(NC(=O)CNc2ccc(Cl)c(Cl)c2)cc1S(=O)(=O)N(C)C,i,i,i,100,i,i,28.5%,i,i,i
O=C(OCc1ccccn1)c1ccc(COc2ccc3ccccc3c2)o1,i,i,i,25,i,i,32%,i,i,i
Cc1ccc(S(=O)(=O)N2CCN(c3ccnc4cc(Cl)ccc34)CC2)cc1,i,i,i,100,i,i,i,i,i,i
O=S(=O)(c1ccc(Cl)cc1)N1CCN=C1SCc1cccc(Cl)c1,i,i,i,i,i,i,nt,nt,nt,nt
CCc1ccc(CN(C)C(=O)c2cc(COc3cccc4cnccc34)on2)cc1,i,77.7,i,100,i,i,22.0%,i,i,i
Cc1ccc(NC(=O)CSC2=C(C#N)C(c3ccco3)CC(=O)N2)cc1 (centres undefined),i,i,i,25,i,i,i,i,i,i
COc1ccccc1NC(=O)NC(N)=O,i,nt,i,i,i,i,nt,nt,nt,nt
O=C(N/N=C/c1ccccc1)c1cc(-c2ccc3c(c2)OCO3)n[nH]1,i,i,i,i,i,i,nt,nt,nt,nt
Cc1cccc(-n2nc3c(c2NC(=O)c2ccc(S(=O)(=O)N4CCOCC4)cc2)CSC3)c1C,i,nt,i,nt,i,nt,nt,nt,nt,nt
O=C(Nc1ccc(F)cc1F)N1CCCN(c2ccc(C(F)(F)F)cn2)CC1,i,i,i,25,i,i,18%,i,i,i
C[C@H](NC(=O)c1ncn2c1C(=O)NC[C@@H]2C)c1ccccc1,i,nt,i,nt,nt,nt,nt,nt,nt,nt
Cn1c(-c2ccccc2)cc2ccccc21,i,i,i,i,i,i,nt,nt,nt,nt
CCn1c(SCC(=O)N/N=C/c2ccc(C)o2)nnc1-c1ccc(C(C)(C)C)cc1,i,i,i,i,i,i,nt,nt,nt,nt
O=C(Nc1ccc(S(=O)(=O)N2CCOCC2)cc1)c1ccc(Cl)cc1,i,i,i,i,i,i,nt,nt,nt,nt
COc1ccc2nc(C)cc(N3CC(C)OC(C)C3)c2c1 (centres undefined),i,i,i,25,i,i,i,i,i,i
CCOC(=O)CCc1c(C)c2ccc(OC(C)C(=O)OCC)c(C)c2oc1=O (centres undefined),i,i,i,100,i,nt,33.5%,i,i,i
CCCCN(C)C(=O)C1CCCN(S(=O)(=O)c2ccc3c(c2)CC(C)N3C(=O)C2CC2)C1 (centres undefined),i,i,i,i,i,i,nt,nt,nt,nt
CCN(CC)CCCOc1ccc(Cl)c(Cl)c1,i,i,i,100,i,i,i,i,i,i
Cc1cc(C(=O)COc2cccc(-n3cnnn3)c2)c(C)n1-c1ccccc1,i,i,i,100,i,i,i,i,i,i
COc1ccccc1-c1c(-c2ccc(OCC(=O)NN)cc2O)n[nH]c1C(F)(F)F,i,i,i,i,i,i,nt,nt,nt,nt
CCOc1cc(CNCCO)cc(Br)c1OCc1ccccc1Cl,i,i,i,25,i,i,i,i,i,i
O=C(Nc1ccc2c(c1)OCO2)C1CCN(Cc2cnn(-c3ccccc3)c2-n2cccc2)CC1,i,i,i,100,i,i,i,i,i,i
Clc1ccc(-c2nnc(CSc3nnc(-c4cccs4)n3Cc3ccccc3)o2)cc1,i,i,i,25,i,i,42%,i,i,i
COc1cc(COCC(O)CN2CCN(CCN3C(=O)c4cccc5cccc(c45)C3=O)CC2)cc(OC)c1OC (centres undefined),i,i,i,i,i,i,nt,nt,nt,nt
SMILES,MC4R antagonist,Beta apoptosis,MC4R barr agon,ANO1 block,TMEM16A act,CSC inhib,TMEM16A reconf,TMEM16A Ca cntr,YFP-HEK293 quench,ClC-1 inh
CCOC(=O)c1sc(NC(=O)c2cccc(S(=O)(=O)N3CCc4ccccc43)c2)c(C#N)c1C,i,i,i,25,i,i,26%,i,i,i
CCc1nn(CC(=O)NCCCN2CCOCC2)c(=O)c2cc3c(OC)cccc3n12,i,nt,i,nt,i,nt,nt,nt,nt,nt
O=C(Nc1nccs1)c1ccc(COc2ccc(F)cc2)o1,i,i,i,i,i,i,nt,nt,nt,nt
COc1cc(C(=O)NCCCN(C)C)ccc1OCC(=O)Nc1cccc(C(F)(F)F)c1,i,nt,i,i,i,i,nt,nt,nt,nt
Cc1cc(N2CCCC2=O)cc(C)c1S(=O)(=O)NCCOc1ccc(C(C)(C)C)cc1,i,109.4,i,25,i,i,i,i,i,i
N#C/C(=N\Nc1ccc(F)cc1)C(=O)C1CC1,i,i,i,25,i,i,26.0%,i,i,i
O=c1ccc(C(F)(F)F)cn1Cc1cc(=O)n2ccsc2n1,i,i,i,i,i,i,nt,nt,nt,nt
ON=C(CCc1ccccc1)c1ccccc1,i,nt,i,nt,nt,nt,nt,nt,nt,nt
CC(C)(C)[C@H]1CCC(=O)N([C@H](CSc2ccc(Br)cc2)Cc2ccccc2)CC1,i,i,i,nt,i,i,nt,nt,nt,nt
Cn1nc(-c2ccc(C(=O)Nc3ccc(F)cc3)cc2)c2ccccc2c1=O,i,nt,i,i,i,i,nt,nt,nt,nt
CCCn1c(N2CCC(Cc3ccccc3)CC2)nc2c1c(=O)[nH]c(=O)n2C,i,i,i,i,i,i,nt,nt,nt,nt

# Screens: PubChem, several laboratories
